Measured values taken from publication PMC7615941 (Cell, 2023).

Tests used:
C5aR1 = assay: G-protein coupling and βarr recruitment, C5aR1; assay type: cell-based; conditions: Figure 7A
[1] = molecular target: C3aR with C-terminal SmBiT, in HEK-293 cells (human) (UniProt Q16581)
[2] = molecular target: T1, human C5a receptor 1, FLAG-tagged, expressed in Sf9 for cryo-EM (human, UniProt P21730 2-350, alkylated with iodoacetamide); assay: cryo-EM structure
T1 sequence: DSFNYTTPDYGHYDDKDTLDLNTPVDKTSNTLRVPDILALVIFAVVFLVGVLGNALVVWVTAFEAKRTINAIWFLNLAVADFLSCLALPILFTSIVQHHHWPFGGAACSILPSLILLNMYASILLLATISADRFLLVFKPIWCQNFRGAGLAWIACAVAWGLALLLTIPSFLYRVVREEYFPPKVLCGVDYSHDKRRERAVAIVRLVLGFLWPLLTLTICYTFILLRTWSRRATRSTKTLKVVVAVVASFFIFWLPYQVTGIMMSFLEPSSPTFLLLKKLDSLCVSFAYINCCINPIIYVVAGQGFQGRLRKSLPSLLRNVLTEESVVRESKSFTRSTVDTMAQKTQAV

[3] = molecular target: T2, mouse C5a receptor 1, FLAG-tagged, expressed in Sf9 for cryo-EM (mouse, UniProt P30993 2-351, alkylated with iodoacetamide); assay: cryo-EM structure
T2 sequence: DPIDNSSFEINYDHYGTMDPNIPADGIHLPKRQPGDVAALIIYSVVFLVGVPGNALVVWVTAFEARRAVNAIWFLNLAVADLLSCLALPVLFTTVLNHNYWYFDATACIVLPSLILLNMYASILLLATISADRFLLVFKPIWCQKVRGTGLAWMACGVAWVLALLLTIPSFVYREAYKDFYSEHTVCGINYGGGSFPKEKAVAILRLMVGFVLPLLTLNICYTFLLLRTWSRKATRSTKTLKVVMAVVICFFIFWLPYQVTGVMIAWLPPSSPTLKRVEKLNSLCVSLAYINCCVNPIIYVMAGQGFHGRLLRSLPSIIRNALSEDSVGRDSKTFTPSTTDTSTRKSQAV

mC5aR1 [4] = molecular target: T3, mC5aR1 (Mus musculus, UniProt P30993); assay: GloSensor-based cAMP assay; assay type: cell-based
T3 sequence (P30993 1-351): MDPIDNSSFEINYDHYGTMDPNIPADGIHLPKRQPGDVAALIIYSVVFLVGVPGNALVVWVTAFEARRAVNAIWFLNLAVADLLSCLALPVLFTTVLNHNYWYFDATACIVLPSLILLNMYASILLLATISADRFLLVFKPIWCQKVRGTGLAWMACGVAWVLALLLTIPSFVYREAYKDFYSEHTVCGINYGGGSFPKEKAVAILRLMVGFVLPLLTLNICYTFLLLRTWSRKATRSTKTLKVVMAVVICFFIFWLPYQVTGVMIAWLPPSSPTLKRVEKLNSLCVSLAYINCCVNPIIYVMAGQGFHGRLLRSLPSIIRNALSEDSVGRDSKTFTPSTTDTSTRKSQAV

mC5aR1 [5] = molecular target: T3, mC5aR1; assay: NanoBiT βarr1/2 recruitment and endosomal trafficking, mC5aR1; assay type: cell-based; conditions: Figures 1I-1P, C5a^pep compared with hC5aR1
Method in brief: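 HEK-293 cells, PEI transfection (DNA:PEI 1:3). Recruitment used 1 μg mC5aR1-SmBiT (C-terminal) with 3.5 μg LgBiT-βarr1/2 (N-terminal). Trafficking used N-SmBiT-βarr1/2 with N-LgBiT-FYVE. After 16-18 h, cells went into HBSS, 0.01% BSA, 5 mM HEPES pH 7.4, 10 μM coelenterazine at 0.1 million/100 μL. Incubation 90 min 37 °C, then 30 min RT. Three basal luminescence reads, then serially diluted ligand.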

C3aR = molecular target: T4, C3aR (Homo sapiens, UniProt Q16581); assay: GloSensor-based cAMP assay; assay type: cell-based; conditions: Figure 7A; only at moderately high concentration (i.e., 1 μM)
T4 sequence (Q16581 1-482): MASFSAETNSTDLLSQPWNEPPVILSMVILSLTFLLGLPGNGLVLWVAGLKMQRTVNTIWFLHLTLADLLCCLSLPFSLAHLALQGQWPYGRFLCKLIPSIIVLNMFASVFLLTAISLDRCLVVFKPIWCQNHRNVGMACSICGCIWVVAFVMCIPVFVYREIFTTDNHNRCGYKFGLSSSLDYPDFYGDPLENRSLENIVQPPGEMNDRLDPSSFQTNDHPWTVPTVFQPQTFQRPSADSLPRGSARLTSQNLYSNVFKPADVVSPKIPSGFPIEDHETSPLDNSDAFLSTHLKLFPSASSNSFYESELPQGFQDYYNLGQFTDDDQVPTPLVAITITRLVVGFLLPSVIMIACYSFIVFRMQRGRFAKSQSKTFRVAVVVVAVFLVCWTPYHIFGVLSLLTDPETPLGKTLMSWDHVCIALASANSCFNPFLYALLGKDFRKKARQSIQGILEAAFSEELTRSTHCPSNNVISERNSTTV

Molecule: C3a: complement anaphylatoxin, 77 amino acids, four-helix bundle; natural agonist of C3aR
- transducer-coupling response at C5aR1 (C5aR1): did not exhibit any measurable transducer-coupling response

Molecule: EP141, pentadecameric peptide derived from and modified based on the carboxyl terminus of C3a
- Emax of βarr1/2 recruitment to C3aR (NanoBiT), relative to C3a [1]: 55 to 65 % of C3a

Molecule: human complement anaphylatoxin C3a (from UniProt P01024 672-748) (ligand)
- EC50 of βarr1/2 recruitment to C3aR (NanoBiT) [1]: 10 to 20 nM

B1: human complement anaphylatoxin C5a (ligand, UniProt P01031 678-751, looked up)
chain: TLQKKIEEIAAKYKHSVVKKCCYDGACVNNDETCEQRAARISLGPRCIKAFTECCVVASQLRANISHKDMQLGR
- binding result [2]: binds
- binding result [3]: binds

B2: C5a: complement anaphylatoxin, 74 amino acids, four-helix bundle; natural agonist of C5aR1 (protein)
chain: B1 chain
modifications: left off: Trx, N-terminal, cleaved | His6, N-terminal, cleaved
- potency at mC5aR1 compared with hC5aR1, cAMP response (mC5aR1 [4]; Figures 1G and 1H): slightly lower potency
- agonism, G-protein-mediated cAMP response (mC5aR1 [4]; Figures 1G and 1H, mC5aR1): full agonists
- difference between human and mouse C5aR1, G-protein coupling (mC5aR1 [4]; human vs mouse C5aR1): only a small difference
- agonism, βarr recruitment and endosomal trafficking (mC5aR1 [5]): full agonism
- cross-reactivity with C3aR in G-protein-coupling assay (C3aR): some cross-reactivity
